Experimental data of several laboratories.
Lines come from different studies, so protocols differ.
PBRM1 BD2: Protein polybromo-1, BD2 (PBRM1, Homo sapiens, UniProt Q86U86)
BRD2 BD1: Bromodomain-containing protein 2, BD1 (BRD2, Homo sapiens, UniProt P25440)
PBRM1 bromodomain: Protein polybromo-1, bromodomain (PBRM1, Homo sapiens, UniProt Q86U86)

`Nc1ncnc2occ(-c3ccc(NC(=O)Nc4cc(C(F)(F)F)ccc4F)cc3)c12` gave a remaining signal of 73% (Receptor tyrosine-protein kinase erbB-3 (ERBB3, Homo sapiens, UniProt P21860); cell-free assay, inhibitor; 20 µM).
For `O=C(O)c1cccc(NC(c2ccccc2)c2ccc3ccccc3c2O)c1` (stereo not shown), the remaining activity was less than 40% (CAAX prenyl protease 2 (Homo sapiens, UniProt Q9Y256); enzyme activity, inhibitor; 10 µM).
The inhibition of `CN(C)C1CCN(CC#Cc2nn(C3CCCC3)c3nc(NCc4ccccc4)ncc23)C1` (stereo not shown) is reported as 31% (Insulin receptor (INSR, Homo sapiens, UniProt P06213); enzyme activity, inhibitor, FRET; 10 µM).
`C[S+]([O-])c1ccc(-c2nc(-c3ccncc3)c(-c3ccc(F)cc3)[nH]2)cc1` (stereo not shown) has a ΔTm of 0.28 °C (Protein polybromo-1, BD1 (PBRM1, Homo sapiens, UniProt Q86U86); thermal stability, DSF; 10 µM).
`CC(C)(C)C/C=C1\CCn2c1nc(=O)c1c(Cl)cccc12` has a ΔTm of 4.96 °C (PBRM1 BD2; thermal stability, DSF; 100 µM).
`Cc1cc2c(cc1N1C(=O)c3cccc4c(Cl)ccc(c34)C1=O)n(C)c(=O)n2C` has a ΔTm of 0.3 °C (BRD2 BD1; thermal stability, DSF; 10 µM).
The remaining binding of `NS(=O)(=O)c1ccc(Nc2nc(-c3ccc(F)cc3)c3ccccc3n2)cc1` is reported as 4% (BRD2 BD1; binding, competition with immobilised ligand; 1 µM).
`CCC(/C=C1\CCn2c1nc(=O)c1c(Cl)c(Cl)ccc12)CC` gave a ΔTm of 2.23 °C (PBRM1 bromodomain; thermal stability, DSF; 100 µM).
With `Cc1cnc(Nc2ccc(OCCN3CCCC3)cc2)nc1Nc1cccc(S(=O)(=O)NC(C)(C)C)c1` the ΔTm was 2.4 °C (BRD2 BD1; thermal stability, DSF; 10 µM).
`CN(C)/C=C1\CCCn2c1nc(=O)c1c(Cl)cccc12` gave a ΔTm of 1.44 °C (PBRM1 BD2; thermal stability, DSF; 100 µM).
`Cc1ccc(C(=O)Nc2ccc(CN3CCN(C)CC3)c(C(F)(F)F)c2)cc1C#Cc1cnc2cccnn12` has a remaining activity of 100% (Casein kinase I isoform alpha-like (CSNK1A1L, Homo sapiens, UniProt Q8N752); enzyme activity; 23.5 nM).
`CC/C=C1\CCn2c1nc(=O)c1c(Cl)cccc12` has a ΔTm of -0.23 °C (PBRM1 BD2; thermal stability, DSF; 100 µM).
The remaining activity of `CCCOc1ccc(OC)c(F)c1C(=O)c1ccc(C(=O)N[C@@H]2CNC[C@H]2NC(=O)c2ccc3[nH]ncc3c2)cc1` is reported as 14% (Serine/threonine-protein kinase N2 (PKN2, Homo sapiens, UniProt Q16513); enzyme activity, inhibitor; 0.5 µM).
`CCC(/C=C1\CCCn2c1nc(=O)c1c(Cl)cccc12)CC` has a ΔTm of 5.82 °C (PBRM1 bromodomain; thermal stability, DSF; 100 µM).
With `CC(C)(O)[C@H]1CC[C@H](Nc2ccc3ncc(-c4cccc(C(F)(F)F)c4)n3n2)CC1` the remaining activity was 40.2% (Serine/threonine-protein kinase N3 (PKN3, Homo sapiens, UniProt Q6P5Z2); enzyme activity, inhibitor; 1 µM).
The ΔTm of `Oc1ccc(-c2nc(-c3ccncc3)c(-c3ccc(F)cc3)[nH]2)cc1` is reported as 1.18 °C (BRD2 BD1; thermal stability, DSF; 10 µM).
`Cc1oc2cc3oc(=O)c(C)c(C)c3cc2c1C` has a remaining activity of 20.7% (Aldehyde dehydrogenase, mitochondrial (ALDH2, Homo sapiens, UniProt P05091); enzyme activity, inhibitor, absorbance; 10 µM).
The remaining activity of `CCC1=C[C@@H]2CN(C1)Cc1c([nH]c3ccccc13)[C@@](C(=O)OC)(c1cc3c(cc1OC)N(C)[C@H]1[C@@](O)(C(=O)OC)[C@H](OC(C)=O)[C@]4(CC)C=CCN5CC[C@]31[C@@H]54)C2` is reported as 15.3% (Organic cation/carnitine transporter 2 (SLC22A5, Homo sapiens, UniProt O76082); transporter uptake, inhibitor; HEK293; 100 µM).
`CCC/C=C1\CCn2c1nc(=O)c1c(Cl)cccc12` gave a ΔTm of 11 °C (PBRM1 bromodomain; thermal stability, DSF; 100 µM).
The remaining signal of `Cc1ccc(NC(=O)c2ccc(C)c(C(F)(F)F)c2)cc1C#Cc1nn(C2CCC(O)CC2)c2ncnc(N)c12` (stereo not shown) is reported as -2% (Tyrosine-protein kinase ABL1 (Abl1, Mus musculus, UniProt P00520); cell-free assay; 10 µM).
The ΔTm of `CCC(/C=C1\CCn2c1nc(=O)c1ccc(O)cc12)CC` is reported as -0.42 °C (PBRM1 bromodomain; thermal stability, DSF; 100 µM).
For `CCCCCCN1CCCn2c1nc1c2c(=O)n(C)c(=O)n1C`, the inhibition was 9% (Adenosine receptor A2b (ADORA2B, Homo sapiens, UniProt P29275); ligand displacement, radioligand; 10 µM, cell membranes).
